Experimental data of several laboratories.
Target: Serine/threonine-protein kinase PAK 3 (PAK3, Homo sapiens, UniProt O75914)

| SMILES | assay | setting | remaining binding [%] |
| --- | --- | --- | --- |
| CNC(=O)[C@@H]1CC[C@@H](n2c(-c3ccc4cnccc4c3)nc3ccc(C(=O)NCc4cccc(C(N)=O)c4)cc32)C1 | binding, competition with immobilised ligand | 1 µM | 95 |
| CS(=O)(=O)NCC[C@H](NC(=O)c1cncc2c1cnn2-c1ccc(F)cc1)c1ccnc(S(C)(=O)=O)c1 | cell-free assay, competition with immobilised ligand | 1 µM | 100 |
| COc1ccnn2ncc(-c3ccnc(N(C)C)n3)c12 | binding | 1 µM | 100 |
| O=C(c1ccc(Nc2nccc(-c3cc4ccccc4s3)n2)cc1)N1CCC(N2CCCC2)CC1 | binding, competition with immobilised ligand | 1 µM | 39 |
| Cc1c(NC(=O)c2cc(C(N)=O)nc3cc(F)ccc23)c(C(F)(F)F)nn1Cc1ccc(C(C)(C)C)cc1 | cell-free assay, competition with immobilised ligand | 1 µM | 100 |
| O=C(NCCCN1CCOCC1)c1ccc(Nc2ncc(Cl)c(-c3ccc(Cl)s3)n2)cc1 | binding, competition with immobilised ligand | 1 µM | 77 |
| C[C@@H]1CCN(c2nccc(-c3cnn4ncccc34)n2)C1 | binding | 1 µM | 85 |
| O=C(NCCCN1CCOCC1)c1ccc(Nc2nccc(-c3cc4ccccc4s3)n2)cc1 | binding, competition with immobilised ligand | 1 µM | 71 |
| CC(=O)c1c(NS(C)(=O)=O)c2cc(-c3ccc(Cl)cc3)c(-c3ccc(Cl)cc3Cl)nc2n(C)c1=O | cell-free assay, competition with immobilised ligand | 1 µM | 100 |
| Nc1ncc2c(n1)-c1c([nH]c3ccc(C#CC4CC4)cc13)CCCC2 | binding, competition with immobilised ligand | 1 µM | 90 |
| O=C(Nc1c[nH]nc1C(=O)NC1CCNCC1)c1cc(F)cc(F)c1 | binding, competition with immobilised ligand | 1 µM | 98 |
| c1cncc(-c2cccc(Nc3nccc(NC4CCCCC4)n3)c2)c1 | binding, competition with immobilised ligand | 10 µM | 38 |
| CN(C)c1nccc(-c2cnc3ncccn23)n1 | binding | 1 µM | 100 |
| CC(=O)Nc1c(C(C)=O)c(=O)n(C)c2nc(-c3ccc(Cl)cc3Cl)c(-c3ccc(Cl)cc3)cc12 | cell-free assay, competition with immobilised ligand | 1 µM | 100 |
| CN(c1nccc(-c2cnn3ncccc23)n1)C1CC1 | binding | 1 µM | 100 |
| O=C(Nc1ccc(Oc2ccc(F)cc2)cc1)N1CCc2ncccc2[C@H]1c1ccc(F)cc1 | cell-free assay, competition with immobilised ligand | 1 µM | 100 |
| CN(C)c1nccc(-c2cnn3ncccc23)n1 | binding | 1 µM | 100 |
| CCS(=O)(=O)c1cc2cc(C[C@](O)(CC(C)(C)c3ccc(F)cc3C(N)=O)C(F)(F)F)[nH]c2cn1 | cell-free assay, competition with immobilised ligand | 1 µM | 100 |
| c1cnn2ncc(-c3ccnc(N4CCC45COC5)n3)c2c1 | binding | 1 µM | 88 |
| COc1ncc2cc3ccccc3nc2c1C#N | cell-free assay, competition with immobilised ligand | 5 µM | 100 |
